T cruzi growth-1: inhibitors of T. cruzi proliferation. T. cruzi beta-gal in NIH3T3, GalScreen luminescence, 90 h. inhibition, % at 8.34 µM. actives 5.9% (n = 77,000);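 active = mean inhibition above about 93%, with at least 55% of replicates each passing it, limit read from the data, passing the limit was not always enough; inconclusive = only one of those two conditions holds; inactive = neither condition holds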
Pf Dd2 inh: P. falciparum Dd2 growth inhibition | SYBR Green, 72 h; active compounds read low | activity change, % at 10 µM | actives 2.3% (n = 94,000) | AID 1159554; in the data active = activity change below about -80%; inconclusive = no clear call, values can overlap the other calls
IDH1 mut inh: blocks human IDH1 R132H reductase activity; O75874; diaphorase/resazurin fluorescence, 60 min; inhibition, % at 10 µM; actives 0.18% (n = 70,000); AID 624101; in the data active = inhibition above about 34%; inconclusive = no clear call, values can overlap the other calls; inactive = below about 11%;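 also: 0% = DMSO and 100% = no enzyme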
KDM4C inh: inhibitors of human demethylase GASC-1 KDM4C | Q9H3R0 | GST-KDM4C 2-372, H3K9me3 peptide, LANCE TR-FRET | inhibition, % at 12.5 µM | actives 0.15% (n = 96,000);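 active = mean replicate inhibition above about 25%, with at least 55% of replicates also reaching it, limit read from the data, passing the limit was not always enough; inconclusive = only one of those two conditions met; inactive = neither condition met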
Target sequence (Q9H3R0 2-372 limits assumed): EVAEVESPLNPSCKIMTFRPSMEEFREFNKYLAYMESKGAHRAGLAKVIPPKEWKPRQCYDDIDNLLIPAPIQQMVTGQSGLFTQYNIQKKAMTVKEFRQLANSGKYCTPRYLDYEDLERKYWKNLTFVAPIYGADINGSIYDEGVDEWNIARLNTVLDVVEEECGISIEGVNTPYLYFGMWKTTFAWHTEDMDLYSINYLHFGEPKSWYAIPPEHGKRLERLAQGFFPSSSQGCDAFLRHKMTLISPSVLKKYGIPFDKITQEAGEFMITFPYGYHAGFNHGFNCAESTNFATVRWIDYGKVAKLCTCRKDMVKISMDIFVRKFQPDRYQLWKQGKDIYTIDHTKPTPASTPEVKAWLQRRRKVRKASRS
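reagent = H3K9me3 peptide substrate, Fe(II), 2-oxoglutarate | system = GST-tagged GASC-1 (JMJD2C) catalytic fragment, aa 2-372 | amount = enzyme final amount 10 nM | read-out = Fall in 671/618 emission ratio as inhibition | medium = HEPES buffer, pH 7.5, plus ascorbate | schedule = 30 min reaction, 60 min detection, RT | measured by = LANCE TR-FRET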
T cruzi growth-2: inhibitors of T. cruzi proliferation; actives 72% (n = 5,600); AID 651739; T. cruzi beta-gal in NIH3T3, GalScreen luminescence, 90 h; inhibition, % at 8.35 µM; shares compounds with T cruzi growth-1;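 active = mean replicate inhibition above about 95% and at least 55% of replicates individually reaching it, limit read from the data; inconclusive = only one of the two criteria is met; inactive = neither criterion is met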
T cruzi growth-3: blocks T. cruzi growth in NIH3T3 host cells. T. cruzi beta-gal in NIH3T3, GalScreen luminescence, 90 h. shares compounds with T cruzi growth-1. actives 21% (n = 5,600). inhibition, % at 2.09 µM;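 active = mean inhibition above about 95%, with at least 55% of replicates also reaching it, limit read from the data; inconclusive = meets just one of the two conditions; inactive = meets neither condition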;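 also: plate controls were neutral control median for no effect and positive control median for full effect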
NIH3T3 tox: NIH/3T3 (mouse) viability loss | shares compounds with T cruzi growth-1 | NIH/3T3 viability, CellTiter-Glo ATP luminescence, 90 h | cytotoxicity (signal decrease), % at 8.35 µM | actives 14% (n = 5,600);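 active = mean signal decrease across replicates above about 35% based on untreated-well scatter, with enough replicates individually passing, limit read from the data; inconclusive = no rule stated though some were filed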;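 also: 0% = median of neutral control wells and 100% = median of positive control wells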
NIH3T3 tox 2: kills mouse NIH/3T3 fibroblasts | AID 651744 | shares compounds with T cruzi growth-1 | actives 56% (n = 5,600) | NIH/3T3 viability, CellTiter-Glo ATP luminescence, 90 h | inhibition, % at 24.9 µM;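 active = mean loss of cell viability signal at or above a set limit, and enough replicates individually reaching it; inconclusive = meets only the mean limit or only the replicate share; inactive = meets neither condition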;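 also: 0% = median of neutral control wells and 100% = median of positive control wells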
An asterisk follows results filed as active; ? = inconclusive; / = not tested or not shown; ! = not active in a repeat. Sampled rows, rich in hits. Any-hit rate of the full collection: about 5.8%.

SMILES	T cruzi growth-1	Pf Dd2 inh	IDH1 mut inh	KDM4C inh	T cruzi growth-2	T cruzi growth-3	NIH3T3 tox	NIH3T3 tox 2
O=S(=O)(Cc1ccccc1)N1CCCCN2[C@H](CO)[C@H](c3ccc(C#Cc4ccccc4)cc3)[C@@H]2C1	106*	-76	/	-3	104*	108*	18	66*
C[C@H]1CN([C@@H](C)CO)C(=O)Cc2cc(N(C)C)ccc2O[C@@H]1CN(C)Cc1ccc(Cl)c(Cl)c1	128*	-30	0	1	116*	61	3	101*
Cc1ccc(-c2ccc([C@H]3[C@H]4CN(C(=O)Nc5ccccc5)CCCCN4[C@H]3CO)cc2)cc1	109*	17	/	-2	107*	43	21	91*
C/C=C/c1ccc(C2[C@@H]3CN(C(=O)Nc4ccc(F)cc4)C[C@H]2N3)cc1 (stereo partly specified)	/	-54	/	0	/	/	/	/
Cc1ccc(S(=O)(=O)N(C)C[C@H]2OCCCC[C@H](C)Oc3ccc(NC(=O)Nc4ccc(C(F)(F)F)cc4)cc3C(=O)N([C@@H](C)CO)C[C@H]2C)cc1	/	-66	/	-2	/	/	/	/
COc1ccc(-c2ccc([C@H]3[C@@H](CO)N4CCCCN(CC5CCOCC5)C[C@H]34)cc2)cc1	101*	-32	/	0	94	67	19	96*
C[C@@H]1CN([C@@H](C)CO)S(=O)(=O)c2ccc(C#Cc3ccccc3)cc2O[C@H]1CN(C)C(=O)CN(C)C	102*	-67	0	0	100*	60	7	103*
CCCNC(=O)N1[C@@H](C#N)[C@@H](c2ccccc2)[C@@H]1CO	-62	8	/	-2	/	/	/	/
CCOC(=O)c1c(NC(=O)CN2C(=O)COc3ccc(Cl)cc32)sc2c1CCCC2	/	/	0	/	/	/	/	/
N#C[C@@H]1[C@@H](c2ccc(C3=CCCC3)cc2)[C@H](CO)N1C(=O)C1CCC1	77	31	/	4	/	/	/	/
O=C(Nc1ccccc1)N1C[C@@H]2[C@H](c3ccccc31)[C@@H](CO)N2CC1CCCC1	-19	-19	/	1	/	/	/	/
C/C=C/c1ccc([C@H]2[C@H](CO)N3CCCCN(S(=O)(=O)c4ccc(OC)cc4)C[C@@H]23)cc1	100*	6	/	-1	108*	90	30	102*
COc1ccccc1-c1ccc2c(c1)O[C@H](CN(C)S(=O)(=O)c1ccc(F)cc1)[C@H](C)CN([C@H](C)CO)S2(=O)=O	102*	-37	0	-1	103*	84	29	43*
COc1ccc(C#Cc2cnc3c(c2)C(=O)N([C@H](C)CO)C[C@H](C)[C@@H](CN(C)C(=O)Nc2cccc(OC)c2)O3)cc1	110*!	-43	0	-1	96*	47	-4	29*
Cc1cccc(NC(=O)CCC(=O)O)c1	/	/	0	/	/	/	/	/
OCCCNc1ncnc2scc(-c3ccc(Br)cc3)c12	/	/	3	/	/	/	/	/
C[C@H]1CN([C@@H](C)CO)C(=O)c2cccc(NC(=O)c3nc4ccccc4s3)c2O[C@H]1CN(C)Cc1ccc(-c2ccccc2)cc1	102*	-18	3	2	102*	83	25	22
COc1cccc(S(=O)(=O)N(C)C[C@H]2Oc3ncc(C#CC(C)C)cc3C(=O)N([C@H](C)CO)C[C@H]2C)c1	74	-20	/	1	/	/	/	/
C[C@H](CO)N1C[C@H](C)[C@H](CN(C)Cc2cncnc2)Oc2cc(-c3ccncc3)ccc2S1(=O)=O	?	13	5	-1	79	79	46*	49*
CC(C)CC#Cc1ccc2c(c1)O[C@@H](CN(C)S(=O)(=O)c1ccc(F)cc1)[C@@H](C)CN([C@H](C)CO)S2(=O)=O	/	-29	0	0	/	/	/	/
COc1ccc(Cl)cc1NC(=O)CSc1nnc(-c2ccc(Br)cc2)o1	/	/	0	/	/	/	/	/
COc1ccccc1C#Cc1ccc2c(c1)O[C@H](CN(C)Cc1ccncc1)[C@@H](C)CN([C@@H](C)CO)S2(=O)=O	127*	-77	0	1	93	98*	74*	104*
COc1cccc(C#Cc2ccc([C@H]3[C@@H](C#N)N(C(=O)c4ccccn4)[C@@H]3CO)cc2)c1	90	-66	/	-2	/	/	/	/

Assay outcomes (PubChem)
